PABP1 MLLE inh – inhibitors of PABP1 MLLE–PAM2 peptide binding, primary screen, biochemical, fluorescence polarization, FITC-PAM2, GST-MLLE; AID 588489, 2011; Polyadenylate-binding protein 1 (Homo sapiens), P11940; 0.36% of 360,000 active; inhibition, % at 20 µM; in the data active means inhibition above about 35%, passing the limit was not always enough;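 further: plate controls were DMSO wells with GST-MLLE for no effect and wells lacking GST-MLLE protein for full effect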
Target sequence (P11940 whole entry, looked up): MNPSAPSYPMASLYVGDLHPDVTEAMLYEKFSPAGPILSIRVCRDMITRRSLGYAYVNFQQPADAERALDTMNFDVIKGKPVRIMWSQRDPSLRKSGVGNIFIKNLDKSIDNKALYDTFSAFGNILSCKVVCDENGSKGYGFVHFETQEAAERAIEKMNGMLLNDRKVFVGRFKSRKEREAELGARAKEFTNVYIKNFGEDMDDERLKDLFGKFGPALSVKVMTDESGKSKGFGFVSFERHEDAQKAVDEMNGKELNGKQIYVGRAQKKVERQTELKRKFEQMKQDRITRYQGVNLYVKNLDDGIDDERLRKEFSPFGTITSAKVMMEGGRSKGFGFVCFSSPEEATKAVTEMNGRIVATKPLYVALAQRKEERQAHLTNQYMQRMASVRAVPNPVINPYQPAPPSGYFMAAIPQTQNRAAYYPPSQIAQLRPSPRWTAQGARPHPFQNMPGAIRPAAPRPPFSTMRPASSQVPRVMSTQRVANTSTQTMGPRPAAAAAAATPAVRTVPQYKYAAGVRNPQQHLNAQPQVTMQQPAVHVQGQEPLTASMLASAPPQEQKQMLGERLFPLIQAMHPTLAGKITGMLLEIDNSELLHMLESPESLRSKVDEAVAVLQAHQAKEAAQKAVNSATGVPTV
PABP polyA inh – PABP poly(A) RNA binding inhibitors, primary screen, biochemical, fluorescence polarization, uHTS | AID 2014, 2009 | 1% of 290,000 active | calls only at 35 µM;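 further: calls also rest on retests at 20 µM and on dose response follow-up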
eIF4H FP inh – human eIF4H binding inhibitors, primary screen, translation initiation inhibitor project, biochemical, uHTS, fluorescence polarization; 0.94% of 290,000 active; AID 2012, 2009; Eukaryotic translation initiation factor 4H (Homo sapiens), Q15056; inhibition, % at 35 µM; eIF4H fluorescence polarization binding assay;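 further: calls also rest on retests at 20 µM and on dose response follow-up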
TCR CD3 inh – inhibitors of human TCR-CD3 interaction, primary screen, biochemical, fluorescence, TAMRA-labeled TCR probe. T-cell receptor (TCR). inhibition, % at 9.4 µM. 0.37% of 360,000 active. AID 651800, 2012; in the data active means inhibition above about 19%;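 further: recombinant mutant TCR 2C K166C tagged with TAMRA read by polarization; 0% = receptor in buffer alone and 100% = receptor with positive control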
RBBP9 inhibitor – human RBBP9 inhibitors, primary screen, biochemical, fluorescence polarization, FP-Rh probe, HTS; AID 1515, 2009; inhibition, % at 7.94 µM; 0.2% of 220,000 active; Serine hydrolase RBBP9 (Homo sapiens), O75884; recombinant RBBP9;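 active means inhibition above the campaign mean of all tested compounds plus 3 SD, cut at about 14% in these data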;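 further: plate controls were DMSO wells with RBBP9 for no effect and wells lacking RBBP9 protein for full effect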
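Controls: DMSO-treated enzyme wells and wells lacking RBBP9 | Material: RBBP9 protein | Technique: Fluorescence polarization | Replication: Single well per compound, no replicates | Buffer or medium: Tris-NaCl-Pluronic buffer, pH 8.0 | Timing: 30 min compound preincubation, 45 min probe labeling, 25 °C | Read-out basis: Percent inhibition from mP, scaled between DMSO and no-protein wells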
Starred values were filed as active, the others as inactive; i = inactive; ? = inconclusive; . = no result shown; + = active, no number. An excerpt weighted towards active compounds, which were near 1.6% of everything screened. Unless noted, how the calls were made is not given here.

SMILES	PABP1 MLLE inh	PABP polyA inh	eIF4H FP inh	TCR CD3 inh	RBBP9 inhibitor
CCCCCCCCN1C(=O)[C@H](CC(=O)N2CCCC2)C[C@@]2(C(=O)OC)CC(C)(C)CC=C12	.	.	.	-3.7	.
COc1cc2c(C#N)c(N3CCN(C)CC3)nc(N)c2c(N)n1	2.5	+	104.9*	-5.8	-1.6
Cc1ccc(C(=O)N2CCn3c(C)ccc3C2C)cc1 (stereo not given)	-23.1	+	64.5*	5.3	-3.6
CCOC(=O)c1c2ccc(OCC(=O)N/N=C/c3ccc(C)cc3)cc2n2ccccc12	11.5	i	7.4	3.5	-9.1
COc1ccccc1Cc1c(-c2ccccc2)nc2ccc(C)cn12	.	.	.	-4.4	.
CCNC(=O)N1CCN(c2ccc(N3CCN(Cc4ccccc4)[C@H](C)C3)c(C)c2)[C@@H](C)C1	.	.	.	-4.0	.
COc1ccc(C2CC(=O)C(c3ccccc3C)=CN2Cc2ccccc2)cc1 (stereo not given)	.	.	.	-2.8	.
O=C(c1ccccc1Cl)N1CCSCCS1(=O)=O	.	.	.	-1.3	.
Cc1cc(Cl)ccc1NC(=S)Nc1cccnc1	38.5*	i	1.1	6.7	-4.4
O=C(Nc1ccc(F)cc1)NC1CCN(Cc2nnnn2Cc2ccco2)CC1	6.2	+	74.3*	-6.3	2.0
Cc1cccc(NC(=O)CNC(=O)[C@@H](Cc2ccccc2)NC(=O)[C@H]2O[C@@H](n3ccc(N)nc3=O)[C@H](O)[C@@H]2O)c1C	.	.	.	3.1	.
COc1cc(CC(=O)N2CCc3ccccc32)cc(OC)c1OC	-16.2	i	5.1	-1.2	-2.5
CCOC(=O)c1[nH]c2c(c1C)C(=O)CC(c1ccco1)C2 (stereo not given)	-13.8	+	99.3*	2.7	-0.4
COC(=O)c1cc2c(c3c4cc(OC)ccc4n(S(=O)(=O)c4ccc(OC)cc4)c13)C(=O)N(C1CCCCC1)C2	.	.	.	4.6	.
COc1ccccc1CCn1cnc(-c2cccc(Cl)c2)c1CC(C)C	.	.	.	0.4	.
CCOCCCn1c(=S)[nH]c2cc(C(=O)NCCc3ccc(OC)c(OC)c3)ccc2c1=O	-80.1	i	13.8	-7.6	.
CCC(=O)Nc1ccc(C(=O)CSc2nnc(-c3ccccc3F)n2C2CC2)cc1	7.4	i	72.7*	4.2	0.8
O=[N+]([O-])c1cccc(NC(=S)Nc2nc(-c3ccccc3Cl)cs2)c1	42.4*	i	13.6	2.5	.
C[C@@H]1CN([C@H](C)CO)C(=O)c2ccccc2-c2ccccc2CO[C@@H]1CN(C)C(=O)Nc1ccccc1	.	.	.	6.5	.
COC(=O)C1=C(C)N(C)C(=NCC2CC2)NC1c1ccc(F)cc1 (stereo not given)	.	.	.	-0.8	.
Cc1ccc(/C=N/NC(=O)c2c(C)nc3ccc(Cl)cn23)cc1	.	.	.	-2.3	.
COc1ccc(NC(=S)NC(NC(=O)c2cccc(Cl)c2)C(Cl)(Cl)Cl)c([N+](=O)[O-])c1 (stereo not given)	37.6*	i	11.4	5.6	-16.6
C/C(=N\NC(=S)Nc1cccc(C)c1)c1cc2ccccc2o1	43.0*	i	6.7	0.7	-6.2
CCOc1cc(C(=S)N2CCOCC2)ccc1OC	56.0*	i	-5.9	-0.5	0.6
CC(=O)C1=C(C)N(Cc2ccc(Br)cc2)C(=S)NC1c1cccc(Cl)c1 (stereo not given)	.	.	.	-2.1	.
SMILES	PABP1 MLLE inh	PABP polyA inh	eIF4H FP inh	TCR CD3 inh	RBBP9 inhibitor
Cc1ccc2nc(CSc3nnc(Nc4ccccc4F)s3)cc(=O)n2c1	-8.4	+	69.7*	4.7	-3.2
COc1ccc(C(=O)C(=O)N2CCN(C(=O)c3cc(C(F)(F)F)cc(C(F)(F)F)c3)CC2)cc1OC	.	.	.	6.6	.
Cc1ccc(/C=C/C(=O)c2ccccc(=O)c2O)cc1C	-9.7	+	66.1*	7.2	-8.0
CCCSC1=N/C(=C\C=C\c2ccco2)C(=O)S1	-12.8	+	93.8*	15.1	5.1
COC(=O)c1cc2c(c3c4cc(C)ccc4n(S(=O)(=O)c4ccc(OC)cc4)c13)C(=O)N(Cc1ccc(C(F)(F)F)cc1)C2	.	.	.	-1.1	.
Cc1ccc(N(C(=O)c2csnn2)C(C(=O)NC(C)(C)C)c2cccs2)cc1 (stereo not given)	12.6	?	?	-2.5	-2.0
Cc1cc(Cl)ccc1NC(=S)NC(C)(C)C	39.9*	i	-2.1	2.0	-3.0
CNC(=S)NN=C(C)c1ccc(OC)cc1O	43.1*	.	.	16.6	.
Cc1ccsc1/C=N/N=C/c1sccc1C	-7.3	i	-0.4	1.6	.
C[C@H](CO)N1C[C@H](C)[C@H](CN(C)C(=O)Nc2ccc3c(c2)OCO3)OCc2cnnn2CCCC1=O	.	.	.	-2.5	.
CC(=O)Nc1ccc2ccc3cccc4ccc1c2c34	2.0	i	60.4*	1.5	-7.4
O=C(c1cc2c(s1)CCCC2)N1CCN(Cc2ccc3c(c2)OCO3)CC1	3.9	i	-12.5	-1.6	-5.8
COCCCn1c(=NC(=O)c2ccncc2)c(C#N)cc2c(=O)n3cccc(C)c3nc21	88.1	?	?	8.2	-9.6
S=c1[nH]cc2cnccn12	69.5*	.	.	-1.7	.
N#Cc1c(N)nc(SCC(=O)C23CC4CC(CC(C4)C2)C3)c(C#N)c1-c1ccc(Cl)cc1	-76.8	i	7.4	2.2	-5.3
Nc1ccccc1NC1=CC(=O)CC(c2ccccc2)C1 (stereo not given)	.	i	3.5	.	-1.2
c1ccc(CSc2nnc3c(n2)OC(c2ccco2)Nc2ccccc2-3)cc1 (stereo not given)	8.9	i	4.0*	.	-9.9
S=C1NC2(CCCCCC2)NN1c1ccccc1	.	.	.	-8.3	.
COC(=O)[C@@]1(C)[C@H]2C(=O)N(Cc3ccccc3)C(=O)[C@H]2[C@H]2CN=C(SCC(=O)c3ccccc3)N21	43.4*	.	.	9.2	.
C/C(=N\NS(=O)(=O)c1ccc(C)c([N+](=O)[O-])c1)c1cc2ccccc2o1	16.3	i	-11.0	0.1	-7.0
Cc1c(C(=O)OCc2ccccc2)[nH]c2c1C(=O)CC(c1ccco1)C2 (stereo not given)	8.3	+	81.1	.	2.7
CCc1ccc(N2C(=O)C3CCCN3C2=S)cc1 (stereo not given)	26.9	i	-3.6	16.7	.
COc1cc(C(=O)C(=O)N2CCN(c3ccccc3)CC2)cc2ccccc12	.	.	.	-3.5	.
CSc1ccc(C2NC(=O)c3c(sc4c3CCN(C)C4)N2)cc1 (stereo not given)	-65.2	+	108.6*	-2.1	-8.8
Nc1ccccc1NC1=CC(=O)CC(c2ccco2)C1 (stereo not given)	-10.7	+	91.2*	-2.5	-1.0
COC(=O)c1cc2n3ccccc3c(C)c(-c3ccccc3)c-2c1C(=O)OC	47.1*	+	129.9*	-2.7	3.7
Cc1c(CCO)c(=O)n2c([nH]c3ccccc32)c1C#N	-1.8	i	-4.7	-2.8	.
Cc1cc2ccccc2n1CCNC(=O)c1ccc(Br)o1	42.7*	+	58.6*	17.9	-4.1
CC(=O)Nc1cccc2cc(O)ccc12	10.6	.	.	1.6	.
